The EternaBench riboswitch data

Tested on: MS2 coat protein
Experiment: apparent Kd, MS2 coat protein; higher = weaker binding; RNA-MaP array; FMN 200 µM where present
Method in brief: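 The apparent Kd is reported as the median of filtered per-cluster binding-curve fits. To get these curves, designs transcribed by stalled E. coli RNA polymerase on Illumina sequencing-chip clusters were titrated with SNAP-549-labelled MS2 coat protein from 0.7 or 1.5 nM, doubling to 3 µM. Titrations were run without and then with constant ligand in 100 mM Tris-HCl pH 7.5, 80 mM KCl, 4 mM MgCl2, BSA, DTT, yeast tRNA and Tween-20, and green signal was normalised to red-channel RNA signal and control-cluster median Fmax.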

[1] = designed as: OFF switch for flavin mononucleotide, no ligand
[2] = ligand present: flavin mononucleotide, designed as: OFF switch for flavin mononucleotide
[3] = designed as: ON switch for flavin mononucleotide, no ligand
[4] = ligand present: flavin mononucleotide, designed as: ON switch for flavin mononucleotide

| Sequence | apparent Kd [1] | apparent Kd [2] | apparent Kd [3] | apparent Kd [4] |
| --- | --- | --- | --- | --- |
| GUAAUGUGAGGAUAUGGUAAAGAUAAGAUGAUGAAAGAACUCCAGAAGGCACAUGAGGAUCACCCAUGUAGAUG | 26.7 nM | 107 nM | – | – |
| GCAAAGCCUGACAUGAGGAUCACCCAUGUUAGAUUGUUAUGUCAGGAUAUUGUCUAGAAACUAGACAAGAAGGGAUGCUUUGCU | – | – | 421 nM | 25.3 nM |
| GACAAACAUGAGGAUCACCCAUGUUCAGACGAACAAGGAUAUGUGUGGAAACCAUACUAUACAGAAGGUGUCUGUC | – | – | 48.6 nM | 31.1 nM |
| UACUGGUGUGAGAAGGGACAUAUCUCCAUGAGGGCAGGGCGAUUAGAGAAGUCAGGAUAUCACAUGAGGAUCACCCAUGUGACA | 8.14 nM | 8.51 nM | – | – |
| GCCAGUUGAGGAUAUGCAGGUGGGUGCCCUGAUCCUCUGUUACAUGAGGAUCACCCAUGUAGAAGGCAAUGUCA | 92.4 nM | 123 nM | – | – |
| CGGCAAGUCACAGGAUAUGGUGAUGUACAUGAGGAUCACCCAUGUCCGUCUUCUCUCACAAGAUGCCAGAAGGGUGACUUCCAG | – | – | 946 nM | 140 nM |
| AUACAUGAGGAUCACCCAUGUAAUUAAUUAACUUGUAAGAUCAAGGAUAUCAGCUCGAUUAGAGCUGAGAAGGUGAUCACAUGU | – | – | 260 nM | 253 nM |
| GAUGAGAGAGGAUAUACAUGAGGAUCACCCAUGUAAUUUUCGGACAUGGAAGCUGGAUGUAGAAGGCUCGCAUG | 20 nM | 46.2 nM | – | – |
| AAUAUAAGAGCUGGUAACUCAAGAACAUGAGGAUCACCCAUGUAGGAUAUCAGCACGAUAAGUGCUGAGAAGGACAUCCAGCUC | 15.3 nM | 19 nM | – | – |
| GGUGCGUUUGUGAGGAUAUGCUGGUCCUUGGUUCGGCAGAAGGCACAUGAGGAUCACCCAUGUGGUGUCGUCCC | 33 nM | 98.6 nM | – | – |
| UGUCAUAUAUAGAAGGGUAGUAGGGUAUUACAUGAGGAUCACCCAUGUAUUAUAGGAUAUGUGUAUAGUUUUUAUUCAAGUAUA | 22.8 nM | 17 nM | – | – |
| UGUCGGAGCAGAGGAUAUUACAUGAGGAUCACCCAUGUAUGAACCAAUAGCUGGAAACUGCAAUGUAAGAAGGCUGCUCCGACA | 11.9 nM | 107 nM | – | – |
| GCACUGGAUGUAGGAUAUCAGGACGAUAAGUCCUGAGAAGGACAUGAGGAUCACCCAUGUGAUUACACCAGUGCAAAUAAUAUA | 5.78 nM | 7.06 nM | – | – |
| GAUAUAGUUGAGAAGGGAAGGGCACAGUCCUCUCUAAAACUACAUGAGGAUCACCCAUGUGGCUUUCAGGAUAUCAGCGCUAAA | 22.5 nM | 109 nM | – | – |
| GACCGUCACAAUAACCGGUUGAACGAGGAUAUGAUCACUGGGCCUGCACAUGAGGAUCACCCAUGUCAGAAGGCGUUCAGUCCC | 5.53 nM | 16.4 nM | – | – |
| UUGGACGUCGUAGGAUAUGUAGGAUAUUCCUACAUGAGGAUCACCCAUGUUGACAUGGAAGAAGGACAGAGGGACGAUGUCCAU | – | – | 454 nM | 11.6 nM |
| CAGACCGGCGCAGGAUAUGUCGACAUGAGGAUCACCCAUGUAAGCCUCGUCUGGUCCGGUGUGUGACAGAAGGGUGUCGGCCAA | 13.1 nM | 38.1 nM | – | – |
| AUCAGCUCGUCAGGAUAUACGUCACUGCGUCAGCAGUGUGGUAGGAUCACAUGAGGAUCACCCAUGUAGAAGGGACGAGCUGAU | 23.8 nM | 297 nM | – | – |
| UAUAUAUAGUAAGGAUAUGUAUUUAUUUUAGAAACAGAAGGUACUGACAUGAGGAUCACCCAUGUUUUAGUGUGGGCAUGUAGA | 96.3 nM | 152 nM | – | – |
| GUAGCUAUCGGAGGAUAUUUAUACCGUAAACGGACAUGAGGAUCACCCAUGUGGCGAAAGCCUUGGGAGAAGGCCGAUAGCUAC | – | – | 32.6 nM | 4.68 nM |
| GGAAACUACGAGAAGGACAUGUGGUCCUUCAGUUACAUGAGGAUCACCCAUGUAGGAUAUCGUAGUUUCAGGAUCGUGAGAUCC | 33 nM | 12.8 nM | – | – |
| UGCUAGUCAGGAUAUACGAACAUGUCAAAAGACGUGAAGGGACAUGAGGAUCACCCAUGUAGAAGGGACUAGCU | 38.4 nM | 129 nM | – | – |
| UUCACUCGAGUCAGGAUAUUAGUCCGCGAUAGUGUUAAGAAGGGACAUGAGGAUCACCCAUGUCACACAUGGAG | 28.2 nM | 23.2 nM | – | – |
